Experimental data taken from publication PMC4433875 (European journal of medicinal chemistry, 2015).
Blank lines part the entries; values can stand above or below the compound they belong to.

How the values were obtained:
[1] = system: most tested cancer cell lines; conditions: read-out: IC50 values for most tested cancer cell lines; original IBR2; cited from earlier work
[2] = system: triple-negative human breast cancer cell line MDA-MB-468; experiment: XTT cell killing assay, MDA-MB-468; format: cell-based; conditions: growth inhibition
Method in brief: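 MDA-MB-468 cells were grown in low-glucose DMEM with 10% FBS and 1% penicillin-streptomycin and plated one day before dosing. They received a four-day drug treatment, with the XTT proliferation kit read on day 6 after drug addition. Triplicate sets were compiled to give dose-dependent cytotoxicity.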

[3] = system: panel of cancer cell lines; experiment: XTT assay, panel of cancer cell lines; format: cell-based, human
RAD51 = biological target: T1, RAD51 (Homo sapiens, UniProt Q06609); experiment: Multimer formation assay; format: biochemical; conditions: RAD51:IBR120 1:10 molar ratio, vs DMSO
T1 sequence (Q06609 1-339): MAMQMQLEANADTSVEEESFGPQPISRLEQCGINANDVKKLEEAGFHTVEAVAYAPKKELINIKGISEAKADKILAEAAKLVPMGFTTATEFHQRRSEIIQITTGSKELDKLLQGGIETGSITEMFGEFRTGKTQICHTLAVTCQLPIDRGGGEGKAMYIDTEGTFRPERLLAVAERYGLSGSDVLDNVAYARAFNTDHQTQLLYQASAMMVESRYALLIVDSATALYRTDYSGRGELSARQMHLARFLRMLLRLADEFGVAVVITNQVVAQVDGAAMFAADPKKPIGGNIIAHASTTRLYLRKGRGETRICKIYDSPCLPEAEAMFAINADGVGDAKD
Method in brief: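 RAD51 (3.2 µg) was incubated with test compound (1:10 molar ratio) for 15 min at 37°C. Buffer was added (50mM triethanolamine-HCl pH7.5, 0.5mM Mg(OAc)2, 1mM DTT, 2mM ATP, 100 µg/ml BSA) and incubation continued 15 min. The mixture was run on a Superdex 200 gel filtration column equilibrated in the same buffer. Fractions were dot-blotted on PVDF and probed with anti-RAD51 mAb 14B4.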

[4] = system: HeLa cells stably expressing DR-GFP; experiment: I-SceI inducible gene conversion; format: cell-based, human; conditions: 10 or 20 µM, 24 hours, flow cytometry
Method in brief: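 HeLa cells carrying stably integrated DR-GFP, selected with 2 µg/mL puromycin, were transfected with the I-SceI expression vector pCBASce for 24 h to induce DSBs. Cells were then exposed to DMSO or 10 or 20 µM test compound for another 24 h, trypsinized and analysed by flow cytometry for the percentage of GFP-positive cells. Three independent experiments, means±SD.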

Compound: O=S(=O)(Cc1ccccc1)N1C=Cc2ccccc2C1c1c[nH]c2ccccc12 (centres unmarked) [IBR2]
IC50 [1]: 12 to 20 µM

Compound: O=S(=O)(Cc1ccccc1)N1CC=Cc2ccccc2[C@H]1c1c[nH]c2ccccc12 [IBR116]
change of activity on increasing the central ring size from six to seven [2]: almost complete loss of function

Compound: O=S(=O)(Cc1ccccc1)N1CC=Cc2ccccc2[C@@H]1c1c[nH]c2ccccc12 [IBR115]
change of activity on increasing the central ring size from six to seven [2]: minimal change of activity

IC50 ([3]; Homo sapiens, read-out: IC50 values in most tested cancer cell lines): 3 to 5 µM
RAD51 multimerization (gel filtration elution profile) (RAD51): can inhibit RAD51 multimerization
Compound: O=S(=O)(Cc1ccccc1)N1Cc2ccccc2[C@@H]1c1c[nH]c2ccccc12 [IBR120, (R)-3-(2-(benzylsulfonyl)isoindolin-1-yl)-1H-indole]
difference between the IC50 values in normal and cancer cells ([3]; normal MCF10A vs cancer cell lines): Approximately 10 fold
HR frequency (GFP positive population) [4]: significantly reduced

Compound: O=S(=O)(Cc1ccccc1)N1CCc2ccccc2[C@@H]1c1n[nH]c2ccccc12 [IBR117, (R)-1-(1H-Indazol-3-yl)-2-phenylmethanesulfonyl-1,2,3,4-tetrahydro-isoquinoline]
fold increase in activity compared to parental compound IBR2 [2]: 1.6~2.4 fold
